Experimental data from different studies.
Protocols differ between the studies behind these lines.
Target: TRAF2 and NCK-interacting protein kinase (TNIK, Homo sapiens, UniProt Q9UKE5)

CN(C)c1ncnc(-c2ccc3nc(Nc4cc(CN5CCN(C(=O)CC(F)(F)F)CC5)ccn4)[nH]c3c2)c1Cl
remaining binding (cell-free assay, competition with immobilised ligand; 1 µM): 53%

Cn1c2c(c3ccc(Cl)c(Cl)c31)C(C#N)C1(CCCCC1)NC2=O (racemic)
ΔTm (thermal stability, DSF; 10 µM): 0 °C

CCCCN(CCCC)C(=O)CN1C[C@@H](c2cc(OC)c3c(c2)OCO3)[C@H](C(=O)O)[C@H]1CC(C)(C)CCC
remaining binding (cell-free assay, competition with immobilised ligand; 1 µM): 86%

Cn1c2c(c3ccc(Cl)c(Cl)c31)C(C#N)C(C)(C)NC2=O (stereo not drawn)
ΔTm (thermal stability, DSF; 10 µM): -0.4 °C

Cn1cnc(Br)c1C1=CN(c2ncnc3[nH]cnc23)CCS1
inhibition (enzyme activity, inhibitor, radiometric; 2 µM): 88.7%

Cc1sc(C(=O)NC2COC2)cc1-n1cc(NC(=O)Nc2c(F)cccc2Cl)cn1
remaining activity (enzyme activity, inhibitor; 10 µM): 94.5%

CC1(C)NC(=O)c2[nH]c3c(Cl)c(Cl)ccc3c2C1C#N (stereo not drawn)
ΔTm (thermal stability, DSF; 10 µM): 0 °C

O=C(CSc1nc2nccnc2c(=O)n1CCc1ccccc1)Nc1nccs1
inhibition (enzyme activity, inhibitor; 10 µM): -4%

CN1CC(Oc2cnc(C#N)cc2-c2ccn3nc(NC(=O)C4CC4)cc3c2)C1
inhibition (enzyme activity, inhibitor; 1 µM): 29%

Cn1nc(C(=O)NCc2ccc(C(=O)O)cc2)cc1-c1ccc2[nH]ccc2c1
remaining binding (cell-free assay, competition with immobilised ligand; 0.1 µM): 97%

Cn1c2c(c3ccc(Cl)c(Cl)c31)C(C#N)C1(CCN(C(=O)OC(C)(C)C)CC1)NC2=O (racemic)
ΔTm (thermal stability, DSF; 10 µM): -0.1 °C

Cc1ccc(C(=O)Nc2ccc(CN3CCN(C)CC3)c(C(F)(F)F)c2)cc1C#Cc1cnc2cccnn12
remaining activity (enzyme activity, inhibitor; 23.5 nM): 34%

Cn1c2c(c3ccc(Cl)c(Cl)c31)C(C#N)C1(CCOCC1)NC2=O (stereo not drawn)
ΔTm (thermal stability, DSF; 10 µM): -0.1 °C

O=C(Nc1cnn(-c2csc(C(=O)NC3COC3)c2)c1)Nc1c(F)cccc1Cl
remaining activity (enzyme activity, inhibitor; 5 µM): 84.3%

CCCCNc1ncc2c(-c3ccc(F)cc3)nn(C[C@H]3CC[C@H](N)CC3)c2n1
inhibition (target engagement in cells, inhibitor, chemoproteomics; 20 mM): 62.6%

CCC(=O)N[C@H]1CC[C@@H](C(=O)N(C)c2ccc(-c3nc4ccccc4o3)cc2)C1
remaining binding (cell-free assay, competition with immobilised ligand; 1 µM): 100%

COc1cccc2c(NCc3ccccc3)nc(-n3c(N)nc4ccccc43)nc12
inhibition (target engagement in cells, inhibitor, chemoproteomics; 20 mM): 3.5%

CO[C@@H](C)c1c(Nc2ccc([C@@H](N(C)C(=O)C3CCS(=O)(=O)CC3)C(F)(F)F)cc2)cnc2cc(Cl)nn12
remaining binding (cell-free assay, competition with immobilised ligand; 1 µM): 100%

Nc1ncnc2occ(-c3ccc(NC(=O)Nc4cc(C(F)(F)F)ccc4F)cc3)c12
remaining signal (cell-free assay, inhibitor; 20 µM): 6.9%

COc1ccc2cc(OCC3(C(=O)O)CN(C(=O)c4ccc(F)cc4)C3)ccc2c1
remaining binding (cell-free assay, competition with immobilised ligand; 1 µM): 61%

Cn1c2c(Cl)c(Cl)ccc2c2cc(N)[nH]c(=O)c21
ΔTm (thermal stability, DSF; 10 µM): 0.1 °C
